The test system of series [1] is Nucleic Acid. As to the kind of experiment: Changes in the DNA melting temperature of an AT-rich dodecamer (CGATTATTAAGC) (GCTTAATAATCG) upon binding of an equimolar amount of compound. It counts as nucleic-acid assay. The essentials:
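Melting monitored by UV absorbance at 260 nm in 10 mM HEPES pH 7.2, 0.1 mM EDTA, 50 mM NaCl. 12-bp AT-rich oligo at 5 μM mixed with compound at equimolar ratio. Temperature ramped 15 to 95 °C at 0.2 °C/min. Tm by derivative method, checked by hyperchromicity. ΔTm is Tm with compound minus Tm without. At least duplicate.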

Series [2] deals with Enterococcus. As to the kind of experiment: In vitro antimicrobial activity against Vancomycin resistant enterococcus strain BM4147. It counts as functional. In outline: (§1)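 Broth microdilution MIC per NCCLS M7-A4. Compounds dissolved fresh in DMSO as 10 mM stock, then diluted in BHI medium for VRE (BM4147, UCD3) or Mueller-Hinton medium for MRSA. Seven 1:2 serial dilutions gave test concentrations of 45.5 to 0.7 μM. MIC read by visual inspection of wells after 2 days.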

Series [3] relates to Enterococcus. As to the kind of experiment: In vitro antimicrobial activity against Vancomycin resistant enterococcus strain UCD-3. It counts as functional. In outline:
as §1

Series [4] deals with Staphylococcus aureus. As to the kind of experiment: In vitro antimicrobial activity against Methicillin resistant Staphylococcus aureus. It is filed as functional. The essentials: as §1
A short description of series [5]: Toxicity assessed in human T-cells using a colorimetric cell proliferation assay. It counts as cell-based. In outline: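 CCRF-CEM human leukemia T-cells in RPMI-1640 with 10% FBS and gentamicin 0.1 mg/mL, seeded at 4 × 10^4 cells/well. Compound added at start at 50, 25, 12.5 and 6.3 μM. WST-1 cleavage read by absorbance at 440 nm at 24, 48 and 72 h. Value reported as lowest % of no-compound control, typically 72 h at 50 μM. At least triplicate.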

Structures are written as SMILES. Converted amounts (≈) assume the structure as drawn.

On to `Cn1cc(NC(=O)c2cc(NC(=O)c3cc(NC=O)cn3C)cn2C)cc1C(=O)NCCC(=N)N` [STALLIMYCIN], for which, in series [1], the ΔTm came out at 26. Besides, the MIC in series [2], in series [3] and in series [4] was more than 45.5 µM each time. Also, the NCC in series [5] was determined as 79%.

Turning to `Cn1cc(NC(=O)c2ccc(C(=O)Nc3cc(C(=O)NCCC(=N)N)n(C)c3)cc2)cc1C(=O)NCCC(=N)N`, the ΔTm in series [1] came to 30. In addition, the values for the minimal inhibitory concentration (MIC) in series [2], in series [3] and in series [4] were 22.2 µM (≈ 12.2 µg/mL), more than 45.5 µM and 22.7 µM (≈ 12.5 µg/mL), respectively. Besides, in series [5], the NCC is given as 56%.

The record behind these values is ChEMBL document CHEMBL1135717, “Minor groove DNA binders as antimicrobial agents. 1. Pyrrole tetraamides are potent antibacterials against vancomycin resistant Enterococci [corrected] and methicillin resistant Staphylococcus aureus” (J Med Chem, 2002).
